Test results reported in ChEMBL document CHEMBL3870358, “Covalent Guanosine Mimetic Inhibitors of G12C KRAS” (ACS Med Chem Lett, 2017).

Assays:
[1] = target: GTPase KRas (Homo sapiens, UniProt P01116, G12C); experiment: Binding affinity to GMP-stabilized FLAG-tagged KRAS G12C mutant (unknown origin) using desthiobiotin-GTP probe by alphascreen assay
Outline: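 Nucleotide-free recombinant KRAS G12C purified and stabilised with excess GMP, incubated with compound, then probed with GTP-desthiobiotin acyl phosphate probe (reacts with Lys16). Desthiobiotinylated protein detected by AlphaScreen (ActivAlpha). Observed reaction rates plotted against compound concentration and fit to kobs = kinact[I]/(Ki + [I]) to extract kinact and Ki.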

[2] = system: GTPase KRas (Homo sapiens), P01116 [G12C]; experiment: Binding affinity to recombinant GDP-loaded KRAS G12C mutant (unknown origin) assessed as half life at 115 uM by CPM-probe based fluorescence assay
Outline: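 Chemosensor competition assay. Purified recombinant GDP-loaded KRAS G12C incubated with compound, then probed at several time points with a probe detecting free unreacted Cys12 thiol. Read-out combines GDP displacement kinetics with covalent inactivation.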

[3] = system: GTPase KRas (Homo sapiens), P01116 [G12C]; experiment: Binding affinity to GMP-stabilized FLAG-tagged KRAS G12C mutant (unknown origin) assessed as inactivation constant using desthiobiotin-GTP probe by alphascreen assay
Outline: (§1)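 Nucleotide-free purified KRAS G12C, stabilized with excess GMP, incubated with compound. Remaining enzyme then labeled by a GTP-desthiobiotin acyl phosphate probe that reacts with Lys16, and detected with AlphaScreen reagents. Reaction rates were plotted against compound concentration and fit to kobs = kinact[I]/(Ki + [I]) to estimate kinact and Ki.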

[4] = system: GTPase KRas (Homo sapiens), P01116 [G12C]; experiment: Binding affinity to GMP-stabilized FLAG-tagged KRAS G12C mutant (unknown origin) assessed as ratio of Kinact to Ki using desthiobiotin-GTP probe by alphascreen assay; outline: as §1
[5] = Binding affinity to Mg2+ ion assessed as compound concentration required to reach Mg2+ dependent shift plateau by 31P NMR analysis
[6] = Binding affinity to Mg2+ ion assessed as compound concentration required to show half maximal Mg2+ dependent shift by 31P NMR analysis

GTPase KRas, sequence (P01116 whole entry G12C): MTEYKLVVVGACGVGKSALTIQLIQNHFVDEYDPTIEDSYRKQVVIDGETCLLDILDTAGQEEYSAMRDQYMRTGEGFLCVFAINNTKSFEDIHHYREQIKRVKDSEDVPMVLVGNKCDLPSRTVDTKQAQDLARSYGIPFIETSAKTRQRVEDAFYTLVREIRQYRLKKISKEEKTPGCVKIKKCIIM
GTPase KRas (Homo sapiens), P01116 [G12C], sequence (P01116 whole entry G12C): as above

Compound | Ki [1] [nM] | T1/2 [2] [h] | Kinact [3] [min⁻¹] | Ratio [4] [min⁻¹ µM⁻¹] | Activity [5] [equiv] | Activity [6] [equiv]
Nc1nc2c(ncn2[C@@H]2O[C@H](COP(=O)(O)CC(=O)OCCNC(=O)CCl)[C@@H](O)[C@H]2O)c(=O)[nH]1 | 15200 | 84 | 0.055 | 0.003 | – | –
Nc1nc2c(ncn2[C@@H]2O[C@H](COP(=O)(O)C(F)P(=O)(O)OCCNC(=O)CCl)[C@@H](O)[C@H]2O)c(=O)[nH]1 (mixture of isomers) | 8000 | 6.6 | 0.21 | 0.03 | – | –
Nc1nc2c(ncn2[C@@H]2O[C@H](COP(=O)(O)CP(=O)(O)OC3CCCN(C(=O)CCl)C3)[C@@H](O)[C@H]2O)c(=O)[nH]1 (mixture of isomers) | 3500 | 12 | 0.55 | 0.16 | – | –
Nc1nc2c(ncn2[C@@H]2O[C@H](CNc3c(NCCCNC(=O)CCl)c(=O)c3=O)[C@@H](O)[C@H]2O)c(=O)[nH]1 | > 25000 | 13 | – | – | – | –
Nc1nc2c(ncn2[C@@H]2O[C@H](COS(=O)(=O)NC(=O)OCCNC(=O)CCl)[C@@H](O)[C@H]2O)c(=O)[nH]1 | 5000 | 9.5 | 0.24 | 0.05 | – | –
Nc1nc2c(ncn2[C@@H]2O[C@H](COP(=O)(O)OP(=O)(O)O)[C@@H](O)[C@H]2O)c(=O)[nH]1 | – | – | – | – | 2 | 0.5
Nc1nc2c(ncn2[C@@H]2O[C@H](COC(=O)CS(=O)(=O)NCCNC(=O)CCl)[C@@H](O)[C@H]2O)c(=O)[nH]1 | > 10000 | 24 | – | – | – | –
Nc1nc2c(ncn2[C@@H]2O[C@H](COP(=O)(O)OP(=O)(O)OP(=O)(O)O)[C@@H](O)[C@H]2O)c(=O)[nH]1 | – | – | – | – | 2 | 0.5
Nc1nc2c(ncn2[C@@H]2O[C@H](COC(=O)CP(=O)(O)OCCNC(=O)CCl)[C@@H](O)[C@H]2O)c(=O)[nH]1 | 2200 | 47 | 0.053 | 0.02 | – | –
Nc1nc2c(ncn2[C@@H]2O[C@H](COP(=O)(O)CP(=O)(O)OCCCNC(=O)CCl)[C@@H](O)[C@H]2O)c(=O)[nH]1 | 374 | 2.5 | 0.07 | 0.2 | – | –
Nc1nc2c(ncn2[C@@H]2O[C@H](COP(=O)(O)OP(=O)(O)OCCNC(=O)CCl)[C@@H](O)[C@H]2O)c(=O)[nH]1 | 9 | 0.68 | 0.86 | 95 | – | –
Nc1nc2c(ncn2[C@@H]2O[C@H](COP(=O)(O)CP(=O)(O)OCCNC(=O)CCl)[C@@H](O)[C@H]2O)c(=O)[nH]1 | 2700 | 2.1 | 0.06 | 0.02 | – | –
Nc1nc2c(ncn2[C@@H]2O[C@H](COP(=O)(O)CP(=O)(O)OC3CCN(C(=O)CCl)C3)[C@@H](O)[C@H]2O)c(=O)[nH]1 (stereo not given in full) | 920 | 1.1 | 2.2 | 2.4 | – | –
Nc1nc2c(ncn2[C@@H]2O[C@H](COP(=O)(O)C(F)(F)P(=O)(O)OCCNC(=O)CCl)[C@@H](O)[C@H]2O)c(=O)[nH]1 | 380 | 4.2 | 0.365 | 0.9 | – | –
Nc1nc2c(ncn2[C@@H]2O[C@H](COP(=O)(O)CS(=O)(=O)NCCNC(=O)CCl)[C@@H](O)[C@H]2O)c(=O)[nH]1 | 1600 | 2.3 | 0.33 | 0.2 | – | –
C=CC(=O)NCCOP(=O)(O)OP(=O)(O)OC[C@H]1O[C@@H](n2cnc3c(=O)[nH]c(N)nc32)[C@H](O)[C@@H]1O | 280 | 0.6 | 2.12 | 7.6 | – | –
COC(=O)/C=C/CCCOP(=O)(O)CP(=O)(O)OC[C@H]1O[C@@H](n2cnc3c(=O)[nH]c(N)nc32)[C@H](O)[C@@H]1O | > 20000 | 120 | – | – | – | –
CC(C)(CNC(=O)CCl)COP(=O)(O)CP(=O)(O)OC[C@H]1O[C@@H](n2cnc3c(=O)[nH]c(N)nc32)[C@H](O)[C@@H]1O | 5000 | 20 | 0.14 | 0.028 | – | –
Nc1nc2c(ncn2[C@@H]2O[C@H](COP(=O)(O)CP(=O)(O)O[C@@H]3CC[C@H](NC(=O)CCl)C3)[C@@H](O)[C@H]2O)c(=O)[nH]1 (mixture of isomers) | 50000 | 42 | 1 | 0.02 | – | –
Nc1nc2c(ncn2[C@@H]2O[C@H](COP(=O)(O)C(F)(F)P(=O)(O)OCCCNC(=O)CCl)[C@@H](O)[C@H]2O)c(=O)[nH]1 | 382 | 1.06 | 0.3 | 0.8 | – | < 20
Nc1nc2c(ncn2[C@@H]2O[C@H](COP(=O)(O)CP(=O)(O)O[C@@H]3CC[C@@H](NC(=O)CCl)C3)[C@@H](O)[C@H]2O)c(=O)[nH]1 (mixture of isomers) | 36000 | 64 | 2.3 | 0.06 | – | –
